PubChem BioAssay AID638 (SRMLSC, 2007)
The campaign covered roughly 1,300 compounds. About 65 (5%) were called active. These entries were drawn from the full list. Entries with a potency or affinity are not part of this list. Values without a mark were called inactive.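 The calls were made as follows: active = growth inhibition reaching a set limit at one or more tested doses; inactive = the rest.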

Assay: wild-type E. coli BW25113 antibacterial activity – OD615, dose response (AID 638)
Details: at 100 µM (top of the series) unless noted
In short: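 Assay system: E. coli BW25113 wild type. Doses: compound concentration series. Timing: 20 h compound exposure, 37 °C. Technique: OD615 absorbance. Medium: LB broth containing kanamycin at 50 µg/mL. Benchmarks: chloramphenicol at 30 µM final as inhibition control. Measure: IC50 from 4-parameter logistic, bounds fixed 0–100%.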

SMILES	growth inhibition
O=C(NCc1ccco1)c1cc2sccc2n1Cc1ccccc1	-6.37%
N#CC1=C(SCC(=O)NC23CC4CC(CC(C4)C2)C3)NC(=O)C(C#N)C12CCCCC2 (stereo not drawn)	18.1% (active)
CCSc1nnc(NC(=O)CSc2nccn2-c2cccc(C)c2C)s1	2.99%
Clc1ccc(OCCn2ccnc2)c2ccccc12	12.7% [at 50 µM]
Fc1ccc(-n2c(Cc3ccccc3)nnc2SCc2nc(-c3cccs3)no2)cc1	-13.2%
O=S(=O)(Nc1nc2ccccc2nc1N1CCN(c2ccccn2)CC1)c1ccc(Cl)cc1	-0.89%
Nc1nc(CN2CCN(c3cccc(Cl)c3)CC2)nc(N2CCCc3ccccc32)n1	4.24%
CCOC(=O)N1CCN(c2nc(N(c3ccccc3)c3ccccc3)nc(-n3ccnc3)n2)CC1	-3.06%
CC1=CC(C)(C)N2C(=O)C3(SCC(=O)N3c3ccc(O)cc3)c3cc(C)cc1c32 (stereo not drawn)	1.81%
Brc1cc(Br)c2ncnc(N3CCCCC3)c2c1	7.11%
N#CC1=C(SCC(=O)c2cc3ccccc3oc2=O)NC(=O)C(C#N)C12CCCC2 (stereo not drawn)	14.3%
Cc1onc(-c2ccccc2)c1C(=O)OCC(=O)c1ccccc1	1.87%
O=C(Nc1nc2ccccc2s1)C1CCCN1S(=O)(=O)c1ccc(Cl)cc1 (stereo not drawn)	-7.08%
O=C(CSc1nnc2scc(-c3ccccc3)n12)Nc1nsc(-c2ccccc2)n1	-9.04%
N#Cc1c(NC(=O)c2ccc(Br)o2)n(-c2ccccc2)c2nc3ccccc3nc12	-13.4%
Cc1cccc(NC(=O)c2cc(NC(=O)C3CCCCC3C(=O)O)ccc2N2CCCCC2)c1 (stereo not drawn)	-4.25%
C=C(C)COc1ccc(-c2n[nH]c(C)c2-c2ccccc2OC)c(O)c1	8.4%
CC1CCCCN1S(=O)(=O)c1ccc(C(=O)Nc2nnc(-c3cccs3)o2)cc1 (stereo not drawn)	2.23%
CCOC(=O)c1ccccc1NC(=O)C(C)Oc1ccccc1 (stereo not drawn)	-0.25%
CC(C)COC(=O)NCCOC(=O)Nc1cccc(Cl)c1	18.9%
CCOC(=O)c1c(-c2cccs2)csc1NC(=O)CN1CC(C)OC(C)C1 (stereo not drawn)	-7.6%
CC(C)(C)C1CCC2(CC1)C(C#N)=C(SCC(=O)NC1CCCCC1)NC(=O)C2C#N (stereo not drawn)	12.2%
CCc1ccc2[nH]c(=O)c(C(c3nnnn3CCOC)N3CCN(c4ccc(F)cc4)CC3)cc2c1 (stereo not drawn)	-0.14%
Cc1nn(-c2ccccc2)c(C)c1C(=O)Nc1nnc(-c2ccco2)o1	9.7%
Cc1cc(N2CCN(C(c3ccccc3)c3ccccc3)CC2)n2ncnc2n1	6.9%
CCc1nc2ccccc2c(=O)n1NC(=O)c1c(O)c2cccc3c2n(c1=O)CCC3	-13.7%
COc1ccc(-c2nnc(SCc3cc(C)cc(C)c3)o2)cc1	-1.05%
Cc1ccc(C)c(Cn2c(CN(C)Cc3ccccc3)nc3c2c(=O)n(C)c(=O)n3C)c1	-10%
